Experimental data as given in ChEMBL document CHEMBL4673384, “Studying Histone Deacetylase Inhibition and Apoptosis Induction of Psammaplin A Monomers with Modified Thiol Group” (ACS Med Chem Lett, 2021).
Calls of active or inactive are those of the source. The rule behind the calls is not given here.

Legend:
HL-60 [1] = assay: Induction of apoptosis in human HL-60 cells assessed as early apoptotic cells at 0.5 uM incubated for 24 hrs by propidium iodide and annexin-V FITC staining based FACS analysis (reference value: 2.8 %); type: functional
HL-60 [2] = assay: Induction of apoptosis in human HL-60 cells assessed as late apoptotic cells at 0.5 uM incubated for 24 hrs by propidium iodide and annexin-V FITC staining based FACS analysis (reference value: 4.8 %); type: functional
HL-60 [3] = assay: Induction of apoptosis in human HL-60 cells assessed as necrotic cells at 1 uM incubated for 24 hrs by propidium iodide and annexin-V FITC staining based FACS analysis (reference value: 0.3 %); type: functional
[4] = target: Histone deacetylase 3 (Homo sapiens) (UniProt O15379); assay: Inhibition of HDAC3 in human HL-60 cells assessed as increase in Ac-H3 level at 0.5 to 2 uM incubated for 24 hrs by Western blot analysis; type: cell-based; conditions: dose 0.5-2 µM
In short: (§1)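 Compound given to HL-60 cells for 24 h at the stated concentrations, then lysed. Acetyl-histone H3 and acetyl-α-tubulin levels were read by Western blot, with total H3, α-tubulin or β-actin as references.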

HL-60 [5] = assay: Induction of apoptosis in human HL-60 cells assessed as cleavage of caspase-3 at 0.5 to 8 uM after 24 hrs Western blot analysis; type: functional, cell-based; conditions: dose 0.5-8 µM
In short: (§2)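 HL-60 cells were treated for 24 h at the indicated concentrations, then analysed by Western blot. Blots were probed for cleavage of PARP and caspase-3, -8 and -9. Ac-H3, Ac-α-tubulin and β-actin were also detected, with β-actin as the loading reference.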

HL-60 [6] = assay: Induction of apoptosis in human HL-60 cells assessed as late apoptotic cells at 4 uM incubated for 24 hrs by propidium iodide and annexin-V FITC staining based FACS analysis (reference value: 4.2 %); type: functional
HL-60 [7] = assay: Induction of apoptosis in human HL-60 cells assessed as early apoptotic cells at 2 uM incubated for 24 hrs by propidium iodide and annexin-V FITC staining based FACS analysis (reference value: 2.9 %); type: functional
[8] = target: Histone deacetylase 3 (Homo sapiens) (UniProt O15379); assay: Inhibition of HDAC3 in human HL-60 cells assessed as increase in Ac-H3 level at 0.5 to 8 uM incubated for 24 hrs by Western blot analysis; type: cell-based; conditions: dose 0.5-8 µM; in short: as §1
HL-60 [9] = assay: Induction of apoptosis in human HL-60 cells assessed as viable cells at 4 uM incubated for 24 hrs by propidium iodide and annexin-V FITC staining based FACS analysis (reference value: 92.05 %); type: functional; conditions: read-out: Activity
HL-60 [10] = assay: Induction of apoptosis in human HL60 cells assessed as viable cells at 2 uM incubated for 24 hrs by propidium iodide and annexin-V FITC staining based FACS analysis (reference value: 92.05 %); type: functional; conditions: read-out: Activity
HL-60 [11] = assay: Induction of apoptosis in human HL-60 cells assessed as late apoptotic cells at 2 uM incubated for 24 hrs by propidium iodide and annexin-V FITC staining based FACS analysis (reference value: 4.2 %); type: functional
HL-60 [12] = assay: Induction of apoptosis in human HL-60 cells assessed as late apoptotic cells at 1 uM incubated for 24 hrs by propidium iodide and annexin-V FITC staining based FACS analysis (reference value: 4.2 %); type: functional
[13] = target: T1, Protein deacetylase HDAC6 (Homo sapiens) (UniProt Q9UBN7); assay: Inhibition of HDAC6 in human HL-60 cells assessed as increase in acetylated alpha tubulin level at 0.5 to 8 uM after 24 hrs by Western blot analysis; type: cell-based; conditions: dose 0.5-8 µM; in short: as §1
T1 sequence (whole entry): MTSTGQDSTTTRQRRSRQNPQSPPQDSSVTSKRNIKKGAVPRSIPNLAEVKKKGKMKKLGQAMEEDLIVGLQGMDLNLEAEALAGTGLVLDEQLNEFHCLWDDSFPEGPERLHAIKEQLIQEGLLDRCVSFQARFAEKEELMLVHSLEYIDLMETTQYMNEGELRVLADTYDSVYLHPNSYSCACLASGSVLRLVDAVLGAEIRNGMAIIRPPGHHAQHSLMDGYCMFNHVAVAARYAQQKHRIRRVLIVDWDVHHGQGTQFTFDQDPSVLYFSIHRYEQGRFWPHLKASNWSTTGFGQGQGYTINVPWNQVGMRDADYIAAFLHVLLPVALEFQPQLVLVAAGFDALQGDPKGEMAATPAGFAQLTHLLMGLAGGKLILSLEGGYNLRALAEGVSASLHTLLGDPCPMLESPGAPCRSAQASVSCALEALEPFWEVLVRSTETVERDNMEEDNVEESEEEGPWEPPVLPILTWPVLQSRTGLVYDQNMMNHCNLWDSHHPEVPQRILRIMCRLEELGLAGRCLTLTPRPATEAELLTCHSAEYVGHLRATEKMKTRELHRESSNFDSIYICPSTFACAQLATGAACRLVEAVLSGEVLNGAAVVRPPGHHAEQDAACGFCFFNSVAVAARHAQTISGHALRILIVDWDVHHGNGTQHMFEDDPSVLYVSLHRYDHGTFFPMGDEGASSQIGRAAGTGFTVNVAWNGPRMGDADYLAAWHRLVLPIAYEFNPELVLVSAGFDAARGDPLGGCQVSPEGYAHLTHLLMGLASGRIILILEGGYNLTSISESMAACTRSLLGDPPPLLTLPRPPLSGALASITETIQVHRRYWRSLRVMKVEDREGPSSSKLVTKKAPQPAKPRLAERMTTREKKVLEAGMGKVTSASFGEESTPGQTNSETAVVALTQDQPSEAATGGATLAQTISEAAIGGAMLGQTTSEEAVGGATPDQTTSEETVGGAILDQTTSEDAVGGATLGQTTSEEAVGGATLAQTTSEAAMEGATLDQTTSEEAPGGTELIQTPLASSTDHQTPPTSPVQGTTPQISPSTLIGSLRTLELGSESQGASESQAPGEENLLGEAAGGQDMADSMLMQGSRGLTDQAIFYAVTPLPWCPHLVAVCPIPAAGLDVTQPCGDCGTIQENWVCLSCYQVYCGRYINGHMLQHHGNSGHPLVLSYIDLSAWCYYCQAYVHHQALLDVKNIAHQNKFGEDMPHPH

HL-60 [14] = assay: Induction of apoptosis in human HL-60 cells assessed as cleavage of caspase-8 at 0.5 to 8 uM after 24 hrs Western blot analysis; type: functional, cell-based; conditions: dose 0.5-8 µM; in short: as §2
Histone deacetylase 2 = Histone deacetylase 2 (Homo sapiens, UniProt Q92769); assay: Inhibition of HDAC2 in human HL-60 cells assessed as increase in Ac-H3 level at 0.5 to 8 uM incubated for 24 hrs by Western blot analysis; type: cell-based; conditions: dose 0.5-8 µM; in short: as §1
HL-60 [15] = assay: Induction of apoptosis in human HL-60 cells assessed as necrotic cells at 2 uM incubated for 24 hrs by propidium iodide and annexin-V FITC staining based FACS analysis (reference value: 0.5 %); type: functional
[16] = Antitumor activity against mouse LL/2 cells inoculated in C57BL/6J mouse assessed as tumor growth inhibition at 100 mg/kg, ip administered for 12 days; type: functional, Lewis lung carcinoma; design: scale not given: the % may be the effect or the level left; conditions: time 12 day
HL-60 [17] = assay: Induction of apoptosis in human HL-60 cells assessed as viable cells at 8 uM incubated for 24 hrs by propidium iodide and annexin-V FITC staining based FACS analysis (reference value: 92.05 %); type: functional; conditions: read-out: Activity

Chain of Histone deacetylase 3 (Homo sapiens) (O15379 whole entry): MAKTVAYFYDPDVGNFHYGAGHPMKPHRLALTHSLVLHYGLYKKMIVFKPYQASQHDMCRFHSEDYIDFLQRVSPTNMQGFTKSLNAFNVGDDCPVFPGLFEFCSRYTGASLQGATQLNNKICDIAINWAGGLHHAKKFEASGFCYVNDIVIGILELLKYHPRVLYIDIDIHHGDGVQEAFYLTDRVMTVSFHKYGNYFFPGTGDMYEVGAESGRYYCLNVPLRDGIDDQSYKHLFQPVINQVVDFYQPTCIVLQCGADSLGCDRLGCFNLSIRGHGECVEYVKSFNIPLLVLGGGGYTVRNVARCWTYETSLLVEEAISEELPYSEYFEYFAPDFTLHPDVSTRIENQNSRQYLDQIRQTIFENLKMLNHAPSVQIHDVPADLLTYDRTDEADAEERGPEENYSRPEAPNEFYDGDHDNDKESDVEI
Chain of Histone deacetylase 2 (Q92769 whole entry): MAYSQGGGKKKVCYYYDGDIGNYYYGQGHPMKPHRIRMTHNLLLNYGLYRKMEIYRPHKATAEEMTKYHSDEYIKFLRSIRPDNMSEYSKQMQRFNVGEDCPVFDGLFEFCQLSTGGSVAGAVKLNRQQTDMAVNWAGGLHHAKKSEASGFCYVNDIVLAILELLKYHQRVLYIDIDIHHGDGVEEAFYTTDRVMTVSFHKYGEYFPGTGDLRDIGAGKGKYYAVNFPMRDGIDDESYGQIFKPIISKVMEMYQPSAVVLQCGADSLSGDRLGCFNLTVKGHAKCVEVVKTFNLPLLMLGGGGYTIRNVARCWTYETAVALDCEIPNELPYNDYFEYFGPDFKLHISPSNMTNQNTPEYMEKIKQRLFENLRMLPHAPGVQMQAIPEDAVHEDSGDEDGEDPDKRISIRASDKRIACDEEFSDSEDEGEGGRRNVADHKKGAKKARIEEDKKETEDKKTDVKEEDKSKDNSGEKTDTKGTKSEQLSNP

| inhibition [4] | inhibition [8] | inhibition [13] | inhibition (Histone deacetylase 2) | SMILES | Activity (HL-60 [1]) | Activity (HL-60 [2]) | Activity (HL-60 [3]) | Activity (HL-60 [5]) | Activity (HL-60 [6]) | Activity (HL-60 [7]) | viability at 4 µM (HL-60 [9]) | viability at 2 µM (HL-60 [10]) | Activity (HL-60 [11]) | Activity (HL-60 [12]) | Activity (HL-60 [14]) | Activity (HL-60 [15]) | Activity [16] | viability at 8 µM (HL-60 [17]) |
| --- | --- | --- | --- | --- | --- | --- | --- | --- | --- | --- | --- | --- | --- | --- | --- | --- | --- | --- |
| Active | – | – | – | O=C(CCNC(=O)/C(Cc1ccc(O)c(Br)c1)=N/O)NO | 1.9% | 5.9% | 0.5% | – | – | – | – | – | – | – | – | – | – | – |
| – | Active | inactive | Active | O=C(NCCSSCCNC(=O)/C(Cc1ccc(O)c(Br)c1)=N/O)/C(Cc1ccc(O)c(Br)c1)=N/O [PSAMMAPLIN A] | – | – | – | Active | 26.7% | 4.1% | 66.2% | 67.1% | 24.9% | 7.8% | Active | 3.9% | – | – |
| – | Active | inactive | Active | O=C(NCCS)/C(Cc1ccc(O)c(Br)c1)=N/O | – | – | – | Active | 4.7% | 2.4% | 93.3% | 93.6% | 3.7% | – | Active | 0.3% | 62% | 68.3% |
